Measured values: ChEMBL document CHEMBL4373647, “Design, synthesis, and antimicrobial evaluation of 1,4-dihydroindeno[1,2-c]pyrazole tethered carbohydrazide hybrids: exploring their in silico ADMET, ergosterol inhibition and ROS inducing potential” (Medchemcomm, 2019)
Values after ≈ are worked out from the molar mass of the structure shown.

What was measured:
Assay type in all cases: functional
[1] = test system: Micrococcus luteus; assay: Antibacterial activity against Micrococcus luteus MTCC 2470 assessed as inhibition of bacterial growth incubated for 24 hrs by agar well diffusion method; conditions: MTCC 2470, 24 h
Summary of the method: (§1)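 Strains from MTCC; inoculum at 0.5 McFarland spread on Mueller-Hinton agar; 6 mm wells loaded with compound over 125–0.97 µg/mL; ciprofloxacin positive control (same range), DMSO negative control. Plates held 24 h at 37 °C; MIC taken as lowest concentration giving a clear inhibition zone. Triplicate runs, mean MIC reported.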

[2] = test system: Staphylococcus aureus; assay: Antibacterial activity against Staphylococcus aureus MTCC 96 assessed as inhibition of bacterial growth incubated for 24 hrs by agar well diffusion method; conditions: MTCC 96, 24 h; summary of the method: as §1
[3] = test system: Staphylococcus aureus; assay: Antibacterial activity against Staphylococcus aureus MLS-16 MTCC 2940 assessed as inhibition of bacterial growth incubated for 24 hrs by agar well diffusion method; conditions: MLS-16 MTCC 2940, 24 h; summary of the method: as §1
[4] = test system: Bacillus subtilis; assay: Antibacterial activity against Bacillus subtilis MTCC 121 assessed as inhibition of bacterial growth incubated for 24 hrs by agar well diffusion method; conditions: MTCC 121, 24 h; summary of the method: as §1
[5] = test system: Escherichia coli; assay: Antibacterial activity against Escherichia coli MTCC 739 assessed as inhibition of bacterial growth incubated for 24 hrs by agar well diffusion method; conditions: MTCC 739, 24 h; summary of the method: as §1
[6] = test system: Pseudomonas aeruginosa; assay: Antibacterial activity against Pseudomonas aeruginosa MTCC 2453 assessed as inhibition of bacterial growth incubated for 24 hrs by agar well diffusion method; conditions: MTCC 2453, 24 h; summary of the method: as §1
[7] = test system: Raoultella planticola; assay: Antibacterial activity against Klebsiella planticola MTCC 530 assessed as inhibition of bacterial growth incubated for 24 hrs by agar well diffusion method; conditions: MTCC 530, 24 h; summary of the method: as §1
[8] = test system: Candida albicans; assay: Antifungal activity against Candida albicans MTCC 3017 assessed as inhibition of fungal growth incubated for 24 hrs by agar well diffusion method; conditions: MTCC 3017, 24 h
Summary of the method: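 Candida strains from MTCC, pre-cultured and spread on Mueller Hinton agar. Wells received compound dissolved in 10% DMSO, 125–0.97 µg/mL; miconazole standard over the same range, DMSO negative control. After 24 h at 37 °C, MIC was read as the lowest concentration giving an inhibition zone. Duplicate experiments, means given.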

Structure (SMILES)	MIC [1]	MIC [2]	MIC [3]	MIC [4]	MIC [5]	MIC [6]	MIC [7]	MIC [8]
O=C(N/N=C/c1ccc(Br)cc1)c1n[nH]c2c1Cc1cc(F)ccc1-2	> 125 µg/mL	7.8 µg/mL (≈ 19.5 µM)	15.6 µg/mL (≈ 39.1 µM)	7.8 µg/mL (≈ 19.5 µM)	> 125 µg/mL	> 125 µg/mL	> 125 µg/mL	> 125 µg/mL
COc1ccc2c(c1)Cc1c(C(=O)N/N=C/c3ccc(Br)cc3)n[nH]c1-2	> 125 µg/mL	> 125 µg/mL	> 125 µg/mL	> 125 µg/mL	> 125 µg/mL	> 125 µg/mL	> 125 µg/mL	> 125 µg/mL
COc1ccc2c(c1)Cc1c(C(=O)N/N=C/c3ccc(O)cc3)n[nH]c1-2	3.9 µg/mL (≈ 11.2 µM)	7.8 µg/mL (≈ 22.4 µM)	7.8 µg/mL (≈ 22.4 µM)	7.8 µg/mL (≈ 22.4 µM)	> 125 µg/mL	> 125 µg/mL	> 125 µg/mL	> 125 µg/mL
COc1cc(/C=N/NC(=O)c2n[nH]c3c2Cc2cc(F)ccc2-3)cc(OC)c1OC	7.8 µg/mL (≈ 19 µM)	3.9 µg/mL (≈ 9.5 µM)	7.8 µg/mL (≈ 19 µM)	3.9 µg/mL (≈ 9.5 µM)	3.9 µg/mL (≈ 9.5 µM)	7.8 µg/mL (≈ 19 µM)	7.8 µg/mL (≈ 19 µM)	> 125 µg/mL
O=C(N/N=C/c1ccc(Cl)cc1)c1n[nH]c2c1Cc1ccccc1-2	> 125 µg/mL	3.9 µg/mL (≈ 11.6 µM)	3.9 µg/mL (≈ 11.6 µM)	7.8 µg/mL (≈ 23.2 µM)	7.8 µg/mL (≈ 23.2 µM)	> 125 µg/mL	> 125 µg/mL	> 125 µg/mL
COc1cc(/C=N/NC(=O)c2n[nH]c3c2Cc2cc(F)ccc2-3)ccc1O	> 125 µg/mL	> 125 µg/mL	3.9 µg/mL (≈ 10.6 µM)	> 125 µg/mL	> 125 µg/mL	> 125 µg/mL	> 125 µg/mL	31.2 µg/mL (≈ 85.2 µM)
O=C(N/N=C/c1c(F)cc(F)cc1F)c1n[nH]c2c1Cc1cc(F)ccc1-2	> 125 µg/mL	7.8 µg/mL (≈ 20.8 µM)	3.9 µg/mL (≈ 10.4 µM)	7.8 µg/mL (≈ 20.8 µM)	> 125 µg/mL	> 125 µg/mL	> 125 µg/mL	31.2 µg/mL (≈ 83.4 µM)
O=C(N/N=C/c1ccc(Br)cc1)c1n[nH]c2c1Cc1ccccc1-2	> 125 µg/mL	15.6 µg/mL (≈ 40.9 µM)	15.6 µg/mL (≈ 40.9 µM)	15.6 µg/mL (≈ 40.9 µM)	> 125 µg/mL	> 125 µg/mL	> 125 µg/mL	> 125 µg/mL
